Our source for the IC50 values is ChEMBL document CHEMBL3994605, “Synthesis and biological evaluation of curcumin inspired indole analogues as tubulin polymerization inhibitors” (Eur J Med Chem, 2017).

The test system of the first assay is HeLa. Put plainly: Antiproliferative activity against human HeLa cells after 48 hrs by MTT assay. It is filed as functional, cell-based.
Settings: not given
The essentials:
(§1)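 MTT read-out. Cells were seeded at 5 × 10^3 per well in DMEM or RPMI with 10% FBS and grown 24 h at 37 °C in CO2. Compound dilutions in medium, with vehicle control, were then added for 48 h. MTT (0.5 mg/mL in medium) was given for 4 h, formazan was dissolved in DMSO, and A570 was read. IC50 was taken from concentration–response curves as mean ± SD of three experiments run in triplicate.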
For orientation: Tetrazolium dyes change colour on reduction, which living cells bring about.
The term IC50 denotes the midpoint of a concentration-inhibition curve. A low value points to greater potency in that assay. On to `COc1ccc(/C=C/C(=O)/C=C/c2cn(Cc3ccc(F)cc3)c3ccccc23)cc1OC`, for which the IC50 is more than 50 µM.
`COc1ccc(/C=C/C(=O)/C=C/c2cn(Cc3ccc(Cl)cc3)c3ccccc23)cc1` yielded an IC50 of 50 µM.
For the molecule `O=C(/C=C/c1ccc(Cl)cc1)/C=C/c1cn(Cc2ccccc2)c2ccccc12`, the IC50 is more than 50 µM.
On to `COc1cc(OC)c(/C=C/C(=O)/C=C/c2cn(Cc3cccc(F)c3)c3ccccc23)c(OC)c1`, for which it took 40.1 µM to reach half-maximal inhibition (IC50).
As to `COc1cc(OC)c(/C=C/C(=O)/C=C/c2cn(Cc3ccc(F)cc3)c3ccccc23)c(OC)c1`, the IC50 was more than 50 µM.
On to `COc1ccc(/C=C/C(=O)/C=C/c2cn(Cc3ccc(F)cc3)c3ccccc23)cc1`, for which the IC50 is more than 50 µM.
The molecule `COc1cc(OC)c(OC)cc1/C=C/C(=O)/C=C/c1cn(Cc2ccc(F)cc2)c2ccccc12` yielded an IC50 of 30.7 µM.

A further assay has as its system PC-3. The assay can be described thus: Antiproliferative activity against human PC3 cells after 48 hrs by MTT assay. The settings on record: PC-3, 48 h. It is filed as functional, cell-based. The essentials: as §1
In turn, `COc1ccc(/C=C/C(=O)/C=C/c2cn(Cc3ccc(F)cc3)c3ccccc23)cc1OC` came in with an IC50 of more than 50 µM.
On to `COc1ccc(/C=C/C(=O)/C=C/c2cn(Cc3ccc(Cl)cc3)c3ccccc23)cc1`, for which the IC50 was more than 50 µM.
`O=C(/C=C/c1ccc(Cl)cc1)/C=C/c1cn(Cc2ccccc2)c2ccccc12` had an IC50 of more than 50 µM.
In turn, `COc1cc(OC)c(/C=C/C(=O)/C=C/c2cn(Cc3cccc(F)c3)c3ccccc23)c(OC)c1` came in with an IC50 of more than 50 µM.
In the case of `COc1cc(OC)c(/C=C/C(=O)/C=C/c2cn(Cc3ccc(F)cc3)c3ccccc23)c(OC)c1`, the IC50 was more than 50 µM.
The molecule `COc1ccc(/C=C/C(=O)/C=C/c2cn(Cc3ccc(F)cc3)c3ccccc23)cc1` yielded a concentration for half-maximal inhibition (IC50) of more than 50 µM.
In turn, `COc1cc(OC)c(OC)cc1/C=C/C(=O)/C=C/c1cn(Cc2ccc(F)cc2)c2ccccc12` showed an IC50 of more than 50 µM.

A further assay relates to HGC-27. The assay can be described thus: Antiproliferative activity against human HGC27 cells after 48 hrs by MTT assay. The settings on record: HGC-27, 48 h. The assay is classed as functional, cell-based. An outline of the steps:
as §1
Take `COc1ccc(/C=C/C(=O)/C=C/c2cn(Cc3ccc(F)cc3)c3ccccc23)cc1OC`: inhibition was half-maximal at 50.3 µM (IC50).
With `COc1ccc(/C=C/C(=O)/C=C/c2cn(Cc3ccc(Cl)cc3)c3ccccc23)cc1`, the IC50 was more than 50 µM.
The molecule `O=C(/C=C/c1ccc(Cl)cc1)/C=C/c1cn(Cc2ccccc2)c2ccccc12` returned an IC50 of more than 50 µM.
The molecule `COc1cc(OC)c(/C=C/C(=O)/C=C/c2cn(Cc3cccc(F)c3)c3ccccc23)c(OC)c1` returned a concentration for half-maximal inhibition (IC50) of more than 50 µM.
On the same count and under the same terms, the value for `COc1cc(OC)c(/C=C/C(=O)/C=C/c2cn(Cc3ccc(F)cc3)c3ccccc23)c(OC)c1` was 50.8 µM; that for `COc1ccc(/C=C/C(=O)/C=C/c2cn(Cc3ccc(F)cc3)c3ccccc23)cc1` was more than 50 µM; that for `COc1cc(OC)c(OC)cc1/C=C/C(=O)/C=C/c1cn(Cc2ccc(F)cc2)c2ccccc12` was 40.2 µM.

Another assay deals with 4T1. Put plainly: Antiproliferative activity against mouse 4T1 cells after 48 hrs by MTT assay. It is filed as functional, cell-based. The settings on record: 4T1, 48 h. The essentials:
as §1
Take `COc1ccc(/C=C/C(=O)/C=C/c2cn(Cc3ccc(F)cc3)c3ccccc23)cc1OC`: the IC50 worked out at 40 µM.
In turn, `COc1ccc(/C=C/C(=O)/C=C/c2cn(Cc3ccc(Cl)cc3)c3ccccc23)cc1` returned an IC50 of more than 50 µM.
In turn, `O=C(/C=C/c1ccc(Cl)cc1)/C=C/c1cn(Cc2ccccc2)c2ccccc12` returned a half-maximal inhibitory concentration (IC50) of more than 50 µM.
Take `COc1cc(OC)c(/C=C/C(=O)/C=C/c2cn(Cc3cccc(F)c3)c3ccccc23)c(OC)c1`: the half-inhibitory concentration (IC50) was more than 50 µM.
The same measure, in the same setting: the figure for `COc1cc(OC)c(/C=C/C(=O)/C=C/c2cn(Cc3ccc(F)cc3)c3ccccc23)c(OC)c1` is more than 50 µM; for `COc1ccc(/C=C/C(=O)/C=C/c2cn(Cc3ccc(F)cc3)c3ccccc23)cc1` it is more than 50 µM.
With `COc1cc(OC)c(OC)cc1/C=C/C(=O)/C=C/c1cn(Cc2ccc(F)cc2)c2ccccc12`, the half-inhibitory concentration (IC50) amounted to 25.2 µM.

In a further assay the test system is MDA-MB-231. The assay can be described thus: Antiproliferative activity against human MDA-MB-231 cells after 48 hrs by MTT assay. The assay is classed as functional, cell-based. Conditions: MDA-MB-231, 48 h. An outline of the steps:
as §1
Molecule `COc1ccc(/C=C/C(=O)/C=C/c2cn(Cc3ccc(F)cc3)c3ccccc23)cc1OC` registered an IC50 of more than 50 µM.
Consider `COc1ccc(/C=C/C(=O)/C=C/c2cn(Cc3ccc(Cl)cc3)c3ccccc23)cc1`, for which the IC50 is more than 50 µM.
Same read-out and setting: the figure for `O=C(/C=C/c1ccc(Cl)cc1)/C=C/c1cn(Cc2ccccc2)c2ccccc12` is more than 50 µM; for `COc1cc(OC)c(/C=C/C(=O)/C=C/c2cn(Cc3cccc(F)c3)c3ccccc23)c(OC)c1` it is more than 50 µM; for `COc1cc(OC)c(/C=C/C(=O)/C=C/c2cn(Cc3ccc(F)cc3)c3ccccc23)c(OC)c1` it is more than 50 µM.
The molecule `COc1ccc(/C=C/C(=O)/C=C/c2cn(Cc3ccc(F)cc3)c3ccccc23)cc1` yielded a concentration for half-maximal inhibition (IC50) of more than 50 µM.
With `COc1cc(OC)c(OC)cc1/C=C/C(=O)/C=C/c1cn(Cc2ccc(F)cc2)c2ccccc12`, the IC50 is more than 50 µM.

Another assay has as its system BT-549. The assay can be described thus: Antiproliferative activity against human BT549 cells after 48 hrs by MTT assay. It is filed as functional, cell-based. The settings on record: BT-549, 48 h. An outline of the steps: as §1
With `COc1ccc(/C=C/C(=O)/C=C/c2cn(Cc3ccc(F)cc3)c3ccccc23)cc1OC`, the IC50 came to 30.1 µM.
The molecule `COc1ccc(/C=C/C(=O)/C=C/c2cn(Cc3ccc(Cl)cc3)c3ccccc23)cc1` came in with an IC50 of 50.4 µM.
Molecule `O=C(/C=C/c1ccc(Cl)cc1)/C=C/c1cn(Cc2ccccc2)c2ccccc12` displayed a concentration for half-maximal inhibition (IC50) of more than 50 µM.
`COc1cc(OC)c(/C=C/C(=O)/C=C/c2cn(Cc3cccc(F)c3)c3ccccc23)c(OC)c1`: the IC50 is more than 50 µM.
Molecule `COc1cc(OC)c(/C=C/C(=O)/C=C/c2cn(Cc3ccc(F)cc3)c3ccccc23)c(OC)c1` registered an IC50 of more than 50 µM.
Molecule `COc1ccc(/C=C/C(=O)/C=C/c2cn(Cc3ccc(F)cc3)c3ccccc23)cc1` returned a half-inhibitory concentration (IC50) of more than 50 µM.
Molecule `COc1cc(OC)c(OC)cc1/C=C/C(=O)/C=C/c1cn(Cc2ccc(F)cc2)c2ccccc12` showed a concentration for half-maximal inhibition (IC50) of 25.1 µM.

For a further assay, the system named is DU-145. Put plainly: Antiproliferative activity against human DU145 cells after 48 hrs by MTT assay. Conditions: DU-145, 48 h. It is filed as functional, cell-based. An outline of the steps: as §1
As to `COc1ccc(/C=C/C(=O)/C=C/c2cn(Cc3ccc(F)cc3)c3ccccc23)cc1OC`, the IC50 is more than 50 µM.
`COc1ccc(/C=C/C(=O)/C=C/c2cn(Cc3ccc(Cl)cc3)c3ccccc23)cc1` registered an IC50 of more than 50 µM.
In turn, `O=C(/C=C/c1ccc(Cl)cc1)/C=C/c1cn(Cc2ccccc2)c2ccccc12` registered a half-maximal inhibitory concentration (IC50) of more than 50 µM.
`COc1cc(OC)c(/C=C/C(=O)/C=C/c2cn(Cc3cccc(F)c3)c3ccccc23)c(OC)c1` had an IC50 of more than 50 µM.
Still for that read-out and setting: the value for `COc1cc(OC)c(/C=C/C(=O)/C=C/c2cn(Cc3ccc(F)cc3)c3ccccc23)c(OC)c1` was more than 50 µM; that for `COc1ccc(/C=C/C(=O)/C=C/c2cn(Cc3ccc(F)cc3)c3ccccc23)cc1` was more than 50 µM; that for `COc1cc(OC)c(OC)cc1/C=C/C(=O)/C=C/c1cn(Cc2ccc(F)cc2)c2ccccc12` was more than 50 µM.

Another assay concerns A549. Put plainly: Antiproliferative activity against human A549 cells after 48 hrs by MTT assay. It is filed as functional, cell-based. The settings on record: A549, 48 h. The essentials: as §1
For the molecule `COc1ccc(/C=C/C(=O)/C=C/c2cn(Cc3ccc(F)cc3)c3ccccc23)cc1OC`, the IC50 is more than 50 µM.
`COc1ccc(/C=C/C(=O)/C=C/c2cn(Cc3ccc(Cl)cc3)c3ccccc23)cc1` showed an IC50 of more than 50 µM.
Molecule `O=C(/C=C/c1ccc(Cl)cc1)/C=C/c1cn(Cc2ccccc2)c2ccccc12` had an IC50 of more than 50 µM.
For `COc1cc(OC)c(/C=C/C(=O)/C=C/c2cn(Cc3cccc(F)c3)c3ccccc23)c(OC)c1`, the half-inhibitory concentration (IC50) is more than 50 µM.
For `COc1cc(OC)c(/C=C/C(=O)/C=C/c2cn(Cc3ccc(F)cc3)c3ccccc23)c(OC)c1`, the IC50 was more than 50 µM.
Same read-out and setting: the value for `COc1ccc(/C=C/C(=O)/C=C/c2cn(Cc3ccc(F)cc3)c3ccccc23)cc1` was more than 50 µM; that for `COc1cc(OC)c(OC)cc1/C=C/C(=O)/C=C/c1cn(Cc2ccc(F)cc2)c2ccccc12` was 50.1 µM.
